Reference: ChEMBL document CHEMBL1154251, “Yeast glycogen synthase kinase-3beta pathway inhibitors from an organic extract of Streptomyces sp” (J Nat Prod, 2009)
The source made the active and inactive calls. No cut-off for these calls is given here.

Assays:
[1] = biological target: Glycogen synthase kinase-3 beta (Homo sapiens) (UniProt P49841); experiment: Inhibition of GSK3-beta expressed in H10075 yeast assessed as growth inhibition at 20 ug/disk after 72 hrs at 25 degreeC by disc diffusion method
Sequence of Glycogen synthase kinase-3 beta (Homo sapiens) (P49841 whole entry, looked up, the tested form may be a part): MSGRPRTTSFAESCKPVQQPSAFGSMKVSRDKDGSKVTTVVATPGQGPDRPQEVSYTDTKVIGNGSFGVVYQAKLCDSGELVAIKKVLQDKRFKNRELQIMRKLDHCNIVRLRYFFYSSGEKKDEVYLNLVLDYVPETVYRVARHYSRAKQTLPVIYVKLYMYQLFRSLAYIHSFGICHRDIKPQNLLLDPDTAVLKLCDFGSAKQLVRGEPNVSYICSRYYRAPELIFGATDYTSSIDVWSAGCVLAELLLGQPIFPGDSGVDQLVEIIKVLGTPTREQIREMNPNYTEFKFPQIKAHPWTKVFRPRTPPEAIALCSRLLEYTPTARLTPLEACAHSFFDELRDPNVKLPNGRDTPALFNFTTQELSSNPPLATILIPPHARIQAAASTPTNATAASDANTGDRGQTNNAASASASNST
Summary of the method: (§1)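 Yeast gsk-3 null strain H10075 (mck1 mds1 mrk1 yol128c disrupted) carrying cloned human GSK-3β on pKT10; grown 2 days at 37 °C in SC minus uracil, then seeded into SC minus uracil agar pH 5.6. Compounds applied on filter disks (20, 10, 5, 2.5 µg per disk); plates incubated 72 h at 25 and 37 °C; zone of inhibition diameter read; duplicate.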

[2] = biological target: Glycogen synthase kinase-3 beta (Homo sapiens) (UniProt P49841); experiment: Inhibition of GSK3-beta expressed in H10075 yeast assessed as growth inhibition at 20 ug/disk after 72 hrs at 37 degreeC by disc diffusion method
Summary of the method: (§2)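 Yeast gsk-3 null strain H10075 (mck1, mds1, mrk1, yol128c disrupted) carrying pKT10-GSK-3β. Grown 2 days at 37 °C in SC minus uracil broth, then seeded into SC minus uracil agar, pH 5.6. Samples on filter disks, screened at 20 µg/disk, actives retested down to 2.5 µg/disk. Plates held 72 h at both 25 and 37 °C. Zone of inhibition read; duplicates.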

[3] = biological target: Glycogen synthase kinase-3 beta (Homo sapiens) (UniProt P49841); experiment: Inhibition of GSK3-beta expressed in H10075 yeast assessed as growth inhibition at 10 ug/disk after 72 hrs at 37 degreeC by disc diffusion method; summary of the method: as §2
[4] = biological target: Glycogen synthase kinase-3 beta (Homo sapiens) (UniProt P49841); experiment: Inhibition of GSK3-beta expressed in H10075 yeast assessed as growth inhibition at 10 ug/disk after 72 hrs at 24 degreeC by disc diffusion method
[5] = biological target: Glycogen synthase kinase-3 beta (Homo sapiens) (UniProt P49841); experiment: Inhibition of GSK3-beta expressed in H10075 yeast assessed as growth inhibition at 5 ug/disk after 72 hrs at 24 degreeC by disc diffusion method
[6] = biological target: Glycogen synthase kinase-3 beta (Homo sapiens) (UniProt P49841); experiment: Inhibition of GSK3-beta expressed in H10075 yeast assessed as growth inhibition at 5 ug/disk after 72 hrs at 37 degreeC by disc diffusion method; summary of the method: as §1
[7] = biological target: Glycogen synthase kinase-3 beta (Homo sapiens) (UniProt P49841); experiment: Inhibition of GSK3-beta expressed in H10075 yeast assessed as growth inhibition at 2.5 ug/disk after 72 hrs at 24 degreeC by disc diffusion method
[8] = biological target: Glycogen synthase kinase-3 beta (Homo sapiens) (UniProt P49841); experiment: Inhibition of GSK3-beta expressed in H10075 yeast assessed as growth inhibition at 2.5 ug/disk after 72 hrs at 37 degreeC by disc diffusion method; summary of the method: as §1

SMILES | inhibition zone (IZ) [1] | inhibition zone (IZ) [2] | inhibition zone (IZ) [3] | inhibition zone (IZ) [4] | inhibition zone (IZ) [5] | inhibition zone (IZ) [6] | inhibition zone (IZ) [7] | inhibition zone (IZ) [8]
Cn1sc(=O)n(Cc2ccccc2)c1=O | 10 mm | 11 mm | 10 mm | 9 mm | 8 mm | 9 mm | inactive | inactive
CC/C=C(\C)C(=O)CC(O)CC1CC(=O)NC(=O)C1 (stereo not given) | 10 mm | 38 mm | 34 mm | inactive | inactive | 30 mm | inactive | 28 mm
C[C@H]1C[C@H](C)C(=O)[C@@H]([C@H](O)CC2CC(=O)NC(=O)C2)C1 | 22 mm | 33 mm | 25 mm | 16 mm | 12 mm | 15 mm | inactive | inactive
C[C@@H]1C[C@@H]([C@H](O)CC2CC(=O)NC(=O)C2)C(=O)[C@@H](C)C1 | 36 mm |  |  | 33 mm | 30 mm | 48 mm | 25 mm | 42 mm
